Measured values: ChEMBL document CHEMBL5303300, “EUbOPEN Chemogenomics Library - Multiplex” (2023)
Several values for one entry are separate records, joined by “and”; a condition that tells them apart may be missing. Equal entries are not always repeated.

Assays:
Type in all cases: toxicity, cell-based
Fibroblast = experiment: Multiplex assay against human fibroblast; settings: 10 µM, compound concentration 10 uM, number of replicates 2
Procedure, shortened: (§1)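 Compound was added to live cells that had been stained at seeding with Hoechst33342, BioTracker Green Microtubule Cytoskeleton Dye, MitoTracker Red and Annexin V Alexa Fluor 680, and imaging followed on a CQ1 microscope at 37°C and 5% CO2. CellPathfinder machine-learning gating divided cells into Hoechst high-intensity objects or normal cells, normal cells into healthy, pyknosed or fragmented nuclei, and pyknosed cells into mitotic or apoptotic. Tubulin, mitochondrial-mass and membrane-permeability phenotypes are per cents of healthy-nucleus cells.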

U2OS = experiment: Multiplex assay against U2OS; settings: human, 10 µM, compound concentration 10 uM, number of replicates 2; procedure, shortened: as §1
HEK-293T = experiment: Multiplex assay against HEK293T; settings: human, 10 µM, compound concentration 10 uM, number of replicates 2; procedure, shortened: as §1

CNC(=O)c1nn(C)c2c1C(C)(C)Cc1cnc(Nc3ccc(N4CCN(C)CC4)cc3)nc1-2 [MILCICLIB]
Population Apoptotic (%) (Fibroblast; 12 h): 44% and 41% and 38% and 43% | Population Fragmented Nuclei (%) (Fibroblast; 12 h): 8% and 14% and 10% and 12% | Population Healthy Nuclei (%) (Fibroblast; 12 h): 78% and 69% and 75% and 76% | Population Hoechst High Intensity Objects (%) (Fibroblast; 12 h): 0% | Population Membrane Permeable-Phenotype (%) (Fibroblast; 12 h): 10% and 5% and 9% and 11% | Population Mitochondria Different-Phenotype (%) (Fibroblast; 12 h): 6% and 10% and 4% | Population Mitotic Cells (%) (Fibroblast; 12 h): 56% and 58% and 61% | Population Normal (%) (Fibroblast; 12 h): 99% and 100% | Population Pyknosed Nuclei (%) (Fibroblast; 12 h): 12% and 16% and 13% and 10% | Population Tubulin-Different-Phenotype (%) (Fibroblast; 12 h): 77% and 75% and 67% and 55% | Total Cell Count (Fibroblast; 12 h): 202 and 150 and 248 and 210 | Population Apoptotic (%) (Fibroblast; 24 h): 50% and 39% and 52% | Population Fragmented Nuclei (%) (Fibroblast; 24 h): 18% and 13% and 19% | Population Healthy Nuclei (%) (Fibroblast; 24 h): 71% and 74% and 70% and 73% | Population Hoechst High Intensity Objects (%) (Fibroblast; 24 h): 0% | Population Membrane Permeable-Phenotype (%) (Fibroblast; 24 h): 6% and 0% and 4% and 3% | Population Mitochondria Different-Phenotype (%) (Fibroblast; 24 h): 7% and 9% and 11% and 6% | Population Mitotic Cells (%) (Fibroblast; 24 h): 50% and 60% and 47% | Population Normal (%) (Fibroblast; 24 h): 99% and 100% | Population Pyknosed Nuclei (%) (Fibroblast; 24 h): 9% and 12% and 7% | Population Tubulin-Different-Phenotype (%) (Fibroblast; 24 h): 75% and 71% and 65% and 55% | Total Cell Count (Fibroblast; 24 h): 250 and 149 and 287 and 240 | Population Apoptotic (%) (Fibroblast; 48 h): 60% and 63% and 72% and 73% | Population Fragmented Nuclei (%) (Fibroblast; 48 h): 16% and 21% and 20% and 22% | Population Healthy Nuclei (%) (Fibroblast; 48 h): 71% and 58% and 67% and 63% | Population Hoechst High Intensity Objects (%) (Fibroblast; 48 h): 0% | Population Membrane Permeable-Phenotype (%) (Fibroblast; 48 h): 7% and 6% and 3% and 2% | Population Mitochondria Different-Phenotype (%) (Fibroblast; 48 h): 11% and 9% and 13% and 6% | Population Mitotic Cells (%) (Fibroblast; 48 h): 40% and 36% and 27% and 26% | Population Normal (%) (Fibroblast; 48 h): 100% | Population Pyknosed Nuclei (%) (Fibroblast; 48 h): 12% and 20% and 13% | Population Tubulin-Different-Phenotype (%) (Fibroblast; 48 h): 66% and 57% and 56% and 48% | Total Cell Count (Fibroblast; 48 h): 241 and 162 and 294 and 249 | Population Apoptotic (%) (U2OS; 12 h): 66% and 80% and 69% and 62% | Population Healthy Nuclei (%) (U2OS; 12 h): 67% [middle of 4 runs] | Population Hoechst High Intensity Objects (%) (U2OS; 12 h): 0% | Population Mitochondria Different-Phenotype (%) (U2OS; 12 h): 50% and 57% and 45% and 40% | Population Mitotic Cells (%) (U2OS; 12 h): 33% and 19% and 30% and 37% | Population Normal (%) (U2OS; 12 h): 100% and 99% | Population Pyknosed Nuclei (%) (U2OS; 12 h): 39% [middle of 4 runs] | Population Tubulin-Different-Phenotype (%) (U2OS; 12 h): 85% and 92% and 76% and 74% | Population Apoptotic (%) (U2OS; 24 h): 85% and 89% and 80% | Population Healthy Nuclei (%) (U2OS; 24 h): 50% [middle of 4 runs] | Population Hoechst High Intensity Objects (%) (U2OS; 24 h): 0% | Population Mitochondria Different-Phenotype (%) (U2OS; 24 h): 78% and 64% and 65% and 59% | Population Mitotic Cells (%) (U2OS; 24 h): 14% and 10% and 19% | Population Normal (%) (U2OS; 24 h): 100% and 99% | Population Pyknosed Nuclei (%) (U2OS; 24 h): 57% and 43% and 45% and 36% | Population Tubulin-Different-Phenotype (%) (U2OS; 24 h): 78% and 92% and 77% and 69% | Population Apoptotic (%) (U2OS; 48 h): 93% and 84% and 92% and 89% | Population Healthy Nuclei (%) (U2OS; 48 h): 26% [middle of 4 runs] | Population Hoechst High Intensity Objects (%) (U2OS; 48 h): 0% and 1% | Population Membrane Permeable-Phenotype (%) (U2OS; 48 h): 28% and 36% and 26% | Population Mitochondria Different-Phenotype (%) (U2OS; 48 h): 100% and 54% and 69% | Population Mitotic Cells (%) (U2OS; 48 h): 6% and 15% and 7% and 10% | Population Normal (%) (U2OS; 48 h): 100% and 98% | Population Pyknosed Nuclei (%) (U2OS; 48 h): 76% and 42% and 68% and 57% | Population Tubulin-Different-Phenotype (%) (U2OS; 48 h): 71% and 81% and 77% | Population Apoptotic (%) (HEK-293T; 12 h): 71% and 63% and 94% and 80% | Population Fragmented Nuclei (%) (HEK-293T; 12 h): 2% and 5% and 0% | Population Healthy Nuclei (%) (HEK-293T; 12 h): 86% and 83% and 89% and 90% | Population Hoechst High Intensity Objects (%) (HEK-293T; 12 h): 16% and 14% and 15% and 12% | Population Membrane Permeable-Phenotype (%) (HEK-293T; 12 h): 3% and 1% and 0% and 2% | Population Mitochondria Different-Phenotype (%) (HEK-293T; 12 h): 81% and 80% and 79% and 71% | Population Normal (%) (HEK-293T; 12 h): 83% and 85% and 84% and 87% | Population Pyknosed Nuclei (%) (HEK-293T; 12 h): 10% and 7% and 8% | Population Tubulin-Different-Phenotype (%) (HEK-293T; 12 h): 94% and 95% and 91% | Total Cell Count (HEK-293T; 12 h): 247 and 254 and 304 and 272 | Population Apoptotic (%) (HEK-293T; 24 h): 73% and 83% and 95% and 70% | Population Fragmented Nuclei (%) (HEK-293T; 24 h): 3% and 4% and 1% | Population Healthy Nuclei (%) (HEK-293T; 24 h): 91% and 89% and 88% and 93% | Population Hoechst High Intensity Objects (%) (HEK-293T; 24 h): 16% and 15% and 14% | Population Membrane Permeable-Phenotype (%) (HEK-293T; 24 h): 2% and 0% and 1% | Population Mitochondria Different-Phenotype (%) (HEK-293T; 24 h): 86% and 85% and 82% and 78% | Population Normal (%) (HEK-293T; 24 h): 83% and 84% and 85% | Population Pyknosed Nuclei (%) (HEK-293T; 24 h): 5% and 6% | Population Tubulin-Different-Phenotype (%) (HEK-293T; 24 h): 93% and 92% and 90% | Total Cell Count (HEK-293T; 24 h): 355 and 365 and 395 | Population Apoptotic (%) (HEK-293T; 48 h): 82% and 77% and 88% and 76% | Population Fragmented Nuclei (%) (HEK-293T; 48 h): 3% and 1% | Population Healthy Nuclei (%) (HEK-293T; 48 h): 90% and 88% and 93% | Population Hoechst High Intensity Objects (%) (HEK-293T; 48 h): 19% and 16% and 11% and 14% | Population Membrane Permeable-Phenotype (%) (HEK-293T; 48 h): 2% and 1% and 0% | Population Mitochondria Different-Phenotype (%) (HEK-293T; 48 h): 91% and 90% and 94% and 89% | Population Mitotic Cells (%) (HEK-293T; 48 h): 17% and 22% and 12% and 23% | Population Normal (%) (HEK-293T; 48 h): 80% and 83% and 88% and 85% | Population Pyknosed Nuclei (%) (HEK-293T; 48 h): 5% and 8% and 6% and 4% | Population Tubulin-Different-Phenotype (%) (HEK-293T; 48 h): 93% and 89% and 88% | Total Cell Count (HEK-293T; 48 h): 395 and 386 and 413 and 401
